Measurements as given in ChEMBL document CHEMBL2010768, “Optimization of Potent Inhibitors of P. falciparum Dihydroorotate Dehydrogenase for the Treatment of Malaria” (ACS Med Chem Lett, 2011).
Each block holds one compound with its values, some of them ahead of it. Calls of active or inactive are those of the source. The calls are words filed in the database; no cut-off is given here.

Tests used:
[1] = biological target: T1, Dihydroorotate dehydrogenase (Plasmodium falciparum, UniProt Q54A96); assay: Inhibition of Plasmodium falciparum DHODH after 20 mins by 2,6-dichloroindophenol-reduction based assay
T1 sequence (Q54A96 whole entry): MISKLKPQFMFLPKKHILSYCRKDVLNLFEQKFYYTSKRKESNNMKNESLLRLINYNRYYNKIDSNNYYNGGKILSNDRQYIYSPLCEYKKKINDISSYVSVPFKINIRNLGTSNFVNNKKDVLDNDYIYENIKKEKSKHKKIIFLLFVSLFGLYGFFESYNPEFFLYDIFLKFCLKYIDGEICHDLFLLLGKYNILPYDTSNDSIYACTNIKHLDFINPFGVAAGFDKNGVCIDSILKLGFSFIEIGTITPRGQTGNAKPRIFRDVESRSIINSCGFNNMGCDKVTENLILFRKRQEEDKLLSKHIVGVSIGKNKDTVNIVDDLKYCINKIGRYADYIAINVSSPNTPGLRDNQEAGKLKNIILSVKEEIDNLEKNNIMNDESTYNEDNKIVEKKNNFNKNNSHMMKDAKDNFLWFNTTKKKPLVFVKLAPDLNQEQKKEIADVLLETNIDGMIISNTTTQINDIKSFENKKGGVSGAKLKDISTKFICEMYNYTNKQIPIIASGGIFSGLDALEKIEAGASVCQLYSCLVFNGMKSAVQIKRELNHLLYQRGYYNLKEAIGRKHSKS

[2] = biological target: Dihydroorotate dehydrogenase (quinone), mitochondrial (Homo sapiens, UniProt Q02127); assay: Inhibition of human DHODH after 20 mins by 2,6-dichloroindophenol-reduction based assay
Plasmodium berghei [3] = assay: Inhibition of Plasmodium berghei DHODH after 20 mins by 2,6-dichloroindophenol-reduction based assay
Plasmodium vivax = assay: Inhibition of Plasmodium vivax DHODH after 20 mins by 2,6-dichloroindophenol-reduction based assay
Plasmodium falciparum [4] = assay: Antiplasmodial activity against Plasmodium falciparum 3D7 infected in […] after 72 hrs by SYBR green assay; format: functional, organism-based; details: 3D7, 72 h
Plasmodium falciparum [5] = assay: Antiplasmodial activity against Plasmodium falciparum Dd2 infected in […] after 72 hrs by SYBR green assay; format: functional, organism-based; details: Dd2, 72 h
[6] = Clearance in human liver microsomes by LC-MS/MS analysis; format: ADME, Microsome
How it was run: (§1)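 Liver microsome incubation. Predicted clearance is derived from a well-stirred model corrected for microsomal and protein binding.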

[7] = Clearance in mouse liver microsomes by LC-MS/MS analysis; format: ADME, Microsome; how it was run: as §1
Cytochrome P450 1A2 = biological target: T2, Cytochrome P450 1A2 (Homo sapiens, UniProt P05177); assay: Inhibition of human CYP1A2 using phenacetin as substrate after 10 mins by LC-MS/MS analysis; format: ADME
T2 sequence (P05177 whole entry): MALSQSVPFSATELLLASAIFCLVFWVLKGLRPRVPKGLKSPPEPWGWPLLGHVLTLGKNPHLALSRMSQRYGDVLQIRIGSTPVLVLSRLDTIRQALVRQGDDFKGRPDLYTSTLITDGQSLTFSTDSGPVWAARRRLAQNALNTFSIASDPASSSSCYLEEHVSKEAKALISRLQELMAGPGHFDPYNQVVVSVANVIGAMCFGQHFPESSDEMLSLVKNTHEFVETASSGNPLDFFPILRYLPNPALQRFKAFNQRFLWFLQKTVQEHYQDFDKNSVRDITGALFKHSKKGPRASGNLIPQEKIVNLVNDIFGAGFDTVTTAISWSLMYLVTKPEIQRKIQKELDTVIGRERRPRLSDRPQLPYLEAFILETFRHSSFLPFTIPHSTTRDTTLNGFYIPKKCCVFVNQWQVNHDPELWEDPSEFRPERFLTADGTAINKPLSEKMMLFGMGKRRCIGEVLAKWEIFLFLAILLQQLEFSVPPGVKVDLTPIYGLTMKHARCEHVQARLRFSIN

Cytochrome P450 2C9 = Cytochrome P450 2C9 (Homo sapiens, UniProt P11712); assay: Inhibition of human CYP2C9 using diclofenac as substrate after 10 mins by LC-MS/MS analysis; format: ADME
Cytochrome P450 2C19 = Cytochrome P450 2C19 (Homo sapiens, UniProt P33261); assay: Inhibition of human CYP2C19 using S-mephenytoin as substrate after 45 mins by LC-MS/MS analysis; format: ADME
Cytochrome P450 3A4 = Cytochrome P450 3A4 (Homo sapiens, UniProt P08684); assay: Inhibition of human CYP3A4 using midazolam as substrate after 5 mins by LC-MS/MS analysis; format: ADME
Cytochrome P450 2D6 = Cytochrome P450 2D6 (Homo sapiens, UniProt P10635); assay: Inhibition of human CYP2D6 using bufuralol as substrate after 10 mins by LC-MS/MS analysis; format: ADME
[8] = biological target: Voltage-gated inwardly rectifying potassium channel KCNH2 (Homo sapiens, UniProt Q12809); assay: Inhibition of human ERG expressed in CHOK1 cells by whole cell voltage clamp assay; format: cell-based, CHO-K1
[9] = AUC (0 to infinity) in rat at 1 mg/kg, iv by LC-MS/MS analysis; format: ADME, organism-based; design: time infinity, dose 1 mg/kg, route intravenous; details: plasma
Canis familiaris [10] = assay: AUC (0 to infinity) in dog at 1 mg/kg, iv by LC-MS/MS analysis; format: ADME, organism-based, Canis lupus familiaris, Plasma; design: dose 1 mg/kg, route intravenous, time infinity; details: in vivo
[11] = Clearance in rat at 1 mg/kg, iv by LC-MS/MS analysis; format: ADME, organism-based; design: dose 1 mg/kg, route intravenous; details: in vivo
[12] = Clearance in dog at 1 mg/kg, iv by LC-MS/MS analysis; format: ADME, organism-based, Canis lupus familiaris; design: dose 1 mg/kg, route intravenous; details: in vivo
[13] = Volume of distribution at steady state in rat at 1 mg/kg, iv by LC-MS/MS analysis; format: ADME, organism-based; design: dose 1 mg/kg, route intravenous; details: in vivo, read-out: Vdss
[14] = Volume of distribution at steady state in dog at 1 mg/kg, iv by LC-MS/MS analysis; format: ADME, organism-based, Canis lupus familiaris; design: dose 1 mg/kg, route intravenous; details: in vivo, read-out: Vdss
[15] = Half life in rat at 1 mg/kg, iv by LC-MS/MS analysis; format: ADME, organism-based; design: dose 1 mg/kg, route intravenous; details: in vivo
[16] = Half life in dog at 1 mg/kg, iv by LC-MS/MS analysis; format: ADME, organism-based, Canis lupus familiaris; design: dose 1 mg/kg, route intravenous; details: in vivo
[17] = AUC (0 to infinity) in rat at 3 mg/kg, po by LC-MS/MS analysis; format: ADME, organism-based; design: time infinity, dose 3 mg/kg, route oral; details: plasma
Canis familiaris [18] = assay: AUC (0 to infinity) in dog at 3 mg/kg, po by LC-MS/MS analysis; format: ADME, organism-based, Canis lupus familiaris, Plasma; design: time infinity, dose 3 mg/kg, route oral; details: in vivo
[19] = Cmax in rat at 3 mg/kg, po by LC-MS/MS analysis; format: ADME, organism-based; design: dose 3 mg/kg, route oral; details: in vivo
[20] = Cmax in dog at 3 mg/kg, po by LC-MS/MS analysis; format: ADME, organism-based, Canis lupus familiaris; design: dose 3 mg/kg, route oral; details: in vivo
[21] = Oral bioavailability in rat at 3 mg/kg by LC-MS/MS analysis; format: ADME, organism-based; details: in vivo
Canis familiaris [22] = assay: Oral bioavailability in dog at 3 mg/kg by LC-MS/MS analysis; format: ADME, organism-based, Canis lupus familiaris; details: in vivo
[23] = Plasma protein binding in mouse by LC-MS/MS analysis; format: ADME, cell-free; details: read-out: PPB (converted)
[24] = Plasma protein binding in rat by LC-MS/MS analysis; format: ADME, cell-free; details: read-out: PPB (converted)
[25] = Plasma protein binding in dog by LC-MS/MS analysis; format: ADME, cell-free, Canis lupus familiaris; details: read-out: PPB (converted)
[26] = Plasma protein binding in human by LC-MS/MS analysis; format: ADME, cell-free; details: read-out: PPB (converted)
[27] = Permeability of the compound by parallel artificial membrane permeation assay; format: ADME; details: PAMPA; read-out: permeability
[28] = Toxicity in po dosed rat administered qd for 7 days measured after 7 days washout period; format: organism-based; details: in vivo
How it was run: (§2)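 Rats dosed orally once daily for 7 days at 0 (control), 50, 150, 450 and 600 mg/kg, then a 7-day washout. NOAEL determined, with Cmax and AUC reported at that exposure.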

[29] = Cmax in rat at 50 to 600 mg/kg, po qd for 7 days measured after 7 days washout period; format: ADME, organism-based; design: dose 50-600 mg/kg, route oral; details: in vivo; how it was run: as §2
[30] = AUC in rat at 50 to 600 mg/kg, po qd for 7 days measured after 7 days washout period; format: ADME, organism-based; design: dose 50-600 mg/kg, route oral; details: plasma; how it was run: as §2
Salmonella typhimurium [31] = assay: Mutagenic activity in Salmonella typhimurium TA98 up to 100 uM by Ames test; format: toxicity, organism-based; details: salmonella enterica subsp. enterica serovar typhimurium
Salmonella typhimurium [32] = assay: Mutagenic activity in Salmonella typhimurium 100 up to 100 uM by Ames test; format: toxicity, organism-based; details: salmonella enterica subsp. enterica serovar typhimurium
Salmonella typhimurium [33] = assay: Mutagenic activity in Salmonella typhimurium 1535 up to 100 uM by Ames test; format: toxicity, organism-based; details: salmonella enterica subsp. enterica serovar typhimurium
Salmonella typhimurium [34] = assay: Mutagenic activity in S9-induced Salmonella typhimurium TA98 up to 100 uM by Ames test; format: toxicity, organism-based; details: salmonella enterica subsp. enterica serovar typhimurium
Salmonella typhimurium [35] = assay: Mutagenic activity in S9-induced Salmonella typhimurium 100 up to 100 uM by Ames test; format: toxicity, organism-based; details: salmonella enterica subsp. enterica serovar typhimurium
Salmonella typhimurium [36] = assay: Mutagenic activity in S9-induced Salmonella typhimurium 1535 up to 100 uM by Ames test; format: toxicity, organism-based; details: salmonella enterica subsp. enterica serovar typhimurium
Plasmodium berghei [37] = assay: Antimalarial activity against Plasmodium berghei ANKA infected in orally dosed mouse model compound administered at 9 hrs post-infection on first day followed by bid for subsequent 3 days; format: functional; details: po
How it was run: (§3)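 Oral dosing in mouse malaria models. Efficacy is expressed as ED50, ED90 and ED99 in mg/kg/day.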

Plasmodium falciparum [38] = assay: Antimalarial activity against Plasmodium falciparum 3D70087/N9 infected in po dosed NOD-scid IL-2Rgamma-null mouse model compound administered bid for 4 to 7 days by FACS analysis; format: functional; details: 3D7 0087/N9, 4TO7, po; how it was run: as §3
[39] = Unbound fraction in human plasma; format: ADME, cell-free
[40] = Cytotoxicity against human RPTEC after 4 days by alamar blue assay; format: cell-based; details: RPTEC cells, read-out: LC50

Cytochrome P450 2C9, sequence (P11712 whole entry): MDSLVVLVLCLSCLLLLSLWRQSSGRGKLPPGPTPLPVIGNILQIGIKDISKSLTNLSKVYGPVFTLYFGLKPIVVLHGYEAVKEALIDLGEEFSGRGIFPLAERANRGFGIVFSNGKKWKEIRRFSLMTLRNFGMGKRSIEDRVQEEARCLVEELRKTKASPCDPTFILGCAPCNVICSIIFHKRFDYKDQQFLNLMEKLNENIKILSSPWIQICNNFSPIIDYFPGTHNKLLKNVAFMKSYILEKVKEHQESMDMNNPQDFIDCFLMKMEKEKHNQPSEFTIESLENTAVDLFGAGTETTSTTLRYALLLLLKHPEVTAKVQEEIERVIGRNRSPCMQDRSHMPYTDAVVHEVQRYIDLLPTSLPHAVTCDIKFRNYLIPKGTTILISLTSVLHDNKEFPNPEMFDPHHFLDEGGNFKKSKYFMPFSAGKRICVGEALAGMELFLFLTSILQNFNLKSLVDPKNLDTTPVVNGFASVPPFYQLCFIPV
Dihydroorotate dehydrogenase (quinone), mitochondrial, sequence (Q02127 whole entry): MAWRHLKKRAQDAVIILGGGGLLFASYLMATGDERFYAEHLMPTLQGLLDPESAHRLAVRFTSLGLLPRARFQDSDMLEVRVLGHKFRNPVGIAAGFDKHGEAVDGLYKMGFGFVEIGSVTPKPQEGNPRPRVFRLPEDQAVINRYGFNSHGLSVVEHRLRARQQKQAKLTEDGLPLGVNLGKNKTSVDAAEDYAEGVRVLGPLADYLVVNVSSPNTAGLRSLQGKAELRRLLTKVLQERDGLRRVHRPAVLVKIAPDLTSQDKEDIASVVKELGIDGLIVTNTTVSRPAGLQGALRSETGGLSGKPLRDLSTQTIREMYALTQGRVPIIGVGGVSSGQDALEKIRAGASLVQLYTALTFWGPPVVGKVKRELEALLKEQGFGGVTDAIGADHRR
Cytochrome P450 2C19, sequence (P33261 whole entry): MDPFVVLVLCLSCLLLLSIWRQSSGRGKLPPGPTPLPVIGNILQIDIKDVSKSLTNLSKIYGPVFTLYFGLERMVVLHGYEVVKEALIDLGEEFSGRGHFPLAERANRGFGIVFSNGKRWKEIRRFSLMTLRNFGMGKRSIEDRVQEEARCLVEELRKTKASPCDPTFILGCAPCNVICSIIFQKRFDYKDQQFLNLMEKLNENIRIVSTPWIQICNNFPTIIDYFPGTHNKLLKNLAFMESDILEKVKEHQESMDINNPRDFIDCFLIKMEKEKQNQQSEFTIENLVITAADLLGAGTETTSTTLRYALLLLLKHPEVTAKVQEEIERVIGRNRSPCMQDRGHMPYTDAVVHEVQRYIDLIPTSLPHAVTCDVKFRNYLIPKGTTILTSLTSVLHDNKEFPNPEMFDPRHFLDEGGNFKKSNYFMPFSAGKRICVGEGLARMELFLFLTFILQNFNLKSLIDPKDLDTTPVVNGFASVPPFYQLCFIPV
Cytochrome P450 3A4, sequence (P08684 whole entry): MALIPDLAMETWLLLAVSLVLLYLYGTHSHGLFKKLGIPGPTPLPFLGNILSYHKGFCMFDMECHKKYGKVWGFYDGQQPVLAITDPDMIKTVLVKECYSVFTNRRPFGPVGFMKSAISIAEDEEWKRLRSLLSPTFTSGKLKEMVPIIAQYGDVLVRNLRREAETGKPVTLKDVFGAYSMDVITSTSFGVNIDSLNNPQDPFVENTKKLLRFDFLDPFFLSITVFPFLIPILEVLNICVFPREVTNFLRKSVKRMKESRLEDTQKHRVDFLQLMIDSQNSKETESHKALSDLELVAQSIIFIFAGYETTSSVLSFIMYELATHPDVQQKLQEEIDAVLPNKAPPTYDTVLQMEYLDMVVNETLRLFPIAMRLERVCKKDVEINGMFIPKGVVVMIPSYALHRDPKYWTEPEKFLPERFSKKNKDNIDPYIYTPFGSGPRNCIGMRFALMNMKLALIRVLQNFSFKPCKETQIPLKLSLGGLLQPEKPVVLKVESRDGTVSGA
Cytochrome P450 2D6, sequence (P10635 whole entry): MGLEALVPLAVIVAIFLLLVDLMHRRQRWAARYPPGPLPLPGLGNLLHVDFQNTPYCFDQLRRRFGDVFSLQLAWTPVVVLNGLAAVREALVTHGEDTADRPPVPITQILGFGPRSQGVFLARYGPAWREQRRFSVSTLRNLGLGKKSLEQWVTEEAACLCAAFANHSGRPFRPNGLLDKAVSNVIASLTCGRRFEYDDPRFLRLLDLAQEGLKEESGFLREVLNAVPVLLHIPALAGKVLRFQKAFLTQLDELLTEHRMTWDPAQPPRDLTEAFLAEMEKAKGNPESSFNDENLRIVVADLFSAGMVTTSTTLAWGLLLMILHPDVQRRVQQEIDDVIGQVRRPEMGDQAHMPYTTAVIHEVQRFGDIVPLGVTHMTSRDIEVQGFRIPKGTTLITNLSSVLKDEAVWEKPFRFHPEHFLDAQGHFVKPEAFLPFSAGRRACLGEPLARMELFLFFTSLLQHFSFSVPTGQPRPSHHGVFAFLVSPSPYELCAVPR
Voltage-gated inwardly rectifying potassium channel KCNH2, sequence (Q12809 whole entry): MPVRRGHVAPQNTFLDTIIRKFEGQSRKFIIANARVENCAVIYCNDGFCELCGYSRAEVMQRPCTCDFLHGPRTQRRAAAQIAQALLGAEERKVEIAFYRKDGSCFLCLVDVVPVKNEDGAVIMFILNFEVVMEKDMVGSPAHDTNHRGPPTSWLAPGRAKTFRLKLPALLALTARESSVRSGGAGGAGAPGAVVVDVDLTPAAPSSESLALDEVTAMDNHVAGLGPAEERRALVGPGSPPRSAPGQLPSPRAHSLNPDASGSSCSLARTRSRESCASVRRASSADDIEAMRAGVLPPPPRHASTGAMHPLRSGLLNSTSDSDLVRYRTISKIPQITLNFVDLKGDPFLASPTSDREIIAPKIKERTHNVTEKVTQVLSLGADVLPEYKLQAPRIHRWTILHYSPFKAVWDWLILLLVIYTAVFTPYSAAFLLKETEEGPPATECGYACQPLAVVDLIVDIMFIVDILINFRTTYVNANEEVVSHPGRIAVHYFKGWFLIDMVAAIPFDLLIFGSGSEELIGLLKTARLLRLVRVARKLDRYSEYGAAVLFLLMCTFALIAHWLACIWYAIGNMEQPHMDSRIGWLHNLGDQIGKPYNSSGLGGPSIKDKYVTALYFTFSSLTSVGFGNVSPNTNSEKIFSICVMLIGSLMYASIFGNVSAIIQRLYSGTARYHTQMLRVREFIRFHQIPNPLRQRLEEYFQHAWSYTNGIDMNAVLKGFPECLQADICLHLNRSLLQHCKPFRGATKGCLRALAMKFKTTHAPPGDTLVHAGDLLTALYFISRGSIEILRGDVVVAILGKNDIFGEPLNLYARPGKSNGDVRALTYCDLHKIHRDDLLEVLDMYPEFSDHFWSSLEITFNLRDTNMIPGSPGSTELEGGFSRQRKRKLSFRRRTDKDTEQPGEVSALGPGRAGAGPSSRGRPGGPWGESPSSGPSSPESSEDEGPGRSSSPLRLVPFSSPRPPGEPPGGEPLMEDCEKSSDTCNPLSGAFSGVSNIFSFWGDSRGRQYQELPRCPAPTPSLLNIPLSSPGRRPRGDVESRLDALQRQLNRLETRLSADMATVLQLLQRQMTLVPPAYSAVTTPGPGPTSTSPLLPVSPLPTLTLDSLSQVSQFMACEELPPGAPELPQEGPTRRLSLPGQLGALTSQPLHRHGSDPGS

IC50 [1]: 0.044 µM
IC50 [2]: > 30 µM
inhibition (Plasmodium berghei [3]): Active
inhibition (Plasmodium vivax): Active
IC50 (Plasmodium falciparum [4]): 0.019 µM
IC50 (Plasmodium falciparum [5]): 0.026 µM
CLhep predicted [6]: 4 mL/min/kg
CLhep predicted [7]: 33 mL/min/kg
IC50 (Cytochrome P450 1A2): > 10 µM
IC50 (Cytochrome P450 2C9): > 10 µM
IC50 (Cytochrome P450 2C19): > 10 µM
IC50 (Cytochrome P450 3A4): > 10 µM
IC50 (Cytochrome P450 2D6): > 10 µM
SMILES: Cc1nc2c(OC(F)F)cccc2n1-c1ccc(C(=O)NC2CC2)s1
IC50 [8]: 28.8 µM

IC50 [1]: 0.04 µM
inhibition (Plasmodium berghei [3]): Active
inhibition (Plasmodium vivax): Active
IC50 (Plasmodium falciparum [4]): 0.007 µM
IC50 (Plasmodium falciparum [5]): 0.01 µM
CLhep predicted [6]: < 4 mL/min/kg
CLhep predicted [7]: 26 mL/min/kg
AUC(0-inf) [9]: 703 ng·h/mL
AUC (Canis familiaris [10]): 1500 ng·h/mL
clearance [11]: 24 mL/min/kg
clearance [12]: 6.7 mL/min/kg
Vd [13]: 0.995 L/kg
Vd [14]: 0.279 L/kg
half-life [15]: 51 min
half-life [16]: 31.2 min
AUC(0-inf) [17]: 1040 ng·h/mL
AUC (Canis familiaris [18]): 359 ng·h/mL
Cmax [19]: 618 ng/mL
Cmax [20]: 1110 ng/mL
bioavailability [21]: 49%
F (Canis familiaris [22]): 19%
fraction unbound [23]: 0.182
fraction unbound [24]: 0.22
fraction unbound [25]: 0.312
fraction unbound [26]: 0.112
IC50 (Cytochrome P450 1A2): > 10 µM
IC50 (Cytochrome P450 2C9): > 10 µM
IC50 (Cytochrome P450 2C19): > 10 µM
IC50 (Cytochrome P450 3A4): > 10 µM
IC50 (Cytochrome P450 2D6): > 10 µM
Papp [27]: 49 ×10⁻⁶ cm/s
Cmax [29]: 29000 ng/mL
AUC at 168 h [30]: 328000 ng·h/mL
fraction unbound [39]: 0.11
SMILES: Cc1nc2c(C#N)cccc2n1-c1ccc(C(=O)NC2CC2)s1
NOAEL at 168 h [28]: > 600 mg/kg
Activity (Salmonella typhimurium [31]): Non-toxic
Activity (Salmonella typhimurium [32]): Non-toxic
Activity (Salmonella typhimurium [33]): Non-toxic
Activity (Salmonella typhimurium [34]): Non-toxic
Activity (Salmonella typhimurium [35]): Non-toxic
Activity (Salmonella typhimurium [36]): Non-toxic
ED50 (Plasmodium berghei [37]): 13 mg/kg/day
ED90 (Plasmodium berghei [37]): 28 mg/kg/day
ED99 (Plasmodium berghei [37]): 62 mg/kg/day
ED50 (Plasmodium falciparum [38]): 13 mg/kg/day
ED90 (Plasmodium falciparum [38]): 27 mg/kg/day
ED99 (Plasmodium falciparum [38]): 60 mg/kg/day

SMILES: CCCNC(=O)c1ccc(-n2cnc3ccccc32)s1
IC50 [1]: 0.7 µM
IC50 [2]: > 30 µM
IC50 (Plasmodium falciparum [4]): 0.47 µM
IC50 (Plasmodium falciparum [5]): 1.1 µM
CC50 at 96 h [40]: > 62 µM
